Screening data (PubChem BioAssay)
This is a sample that favours compounds with a hit; in the whole collection about 2.2% have one here.
rRNA inh HTS = reduced GFP signal of wild-type E. coli, primary screen, bacterial rRNA inhibitor project, GFP/RFP fluorescence, OD600, single point | E. coli WT GFP vs humanized-ribosome RFP mutants, 24 h; hits give low values; DMSO median 0, no signal -100 | GFP signal change (wild-type ribosome), % (test concentration not listed) | hit rate 1.6% among 350,000;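 active = significant combined selectivity score with lowered wild-type GFP, culture density cut under 30%, mutant RFP and density less affected; inactive = any of these conditions unmet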
ERp5 block = inhibitors of ERp5-driven insulin aggregation, primary screen, biochemical, turbidity, absorbance 650 nm, single point; Protein disulfide-isomerase A6 (Homo sapiens), Q15084; 90 min; inhibition, % at 9.99 µM; hit rate 0.05% among 350,000;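 active = mean replicate inhibition above about 25%, with every replicate also reaching it, limit read from the data, passing the limit was not always enough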
Target sequence (Q15084 whole entry, looked up): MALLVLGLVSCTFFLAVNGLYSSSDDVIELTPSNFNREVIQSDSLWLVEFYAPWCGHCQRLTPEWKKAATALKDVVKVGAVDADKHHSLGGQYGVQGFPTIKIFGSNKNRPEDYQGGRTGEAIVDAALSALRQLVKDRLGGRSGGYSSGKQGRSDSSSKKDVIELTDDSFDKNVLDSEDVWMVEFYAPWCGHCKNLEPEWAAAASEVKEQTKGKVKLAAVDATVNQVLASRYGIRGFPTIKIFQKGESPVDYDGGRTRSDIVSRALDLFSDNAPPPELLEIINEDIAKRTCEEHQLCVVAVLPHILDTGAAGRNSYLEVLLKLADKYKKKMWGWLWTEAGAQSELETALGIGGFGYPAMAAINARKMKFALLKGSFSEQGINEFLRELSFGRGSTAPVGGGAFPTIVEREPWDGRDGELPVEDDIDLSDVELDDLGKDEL
FN deposit inh = inhibitors of fibronectin matrix deposition, primary screen, AH1F cells, Alexa488-fibronectin fluorescence, plate reader. AH1F fibroblasts, overnight. AID 743247, 2014. hit rate 0.086% among 350,000. inhibition, % at 12.6 µM;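 active = mean inhibition across replicates of 30% or more, regardless of how many single replicates reach that level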;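 note: positive control wells lacked labelled fibronectin entirely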
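Test system: AH1F fibroblast monolayer depositing Alexa488-labelled fibronectin into matrix. Input: 10000 cells per well. Technique: fluorescence, ex 485 nm, em 525 nm. Buffer or medium: DMEM plus 2% serum, read in PBS. Timing: 1 h cell adhesion before compound, then overnight fibronectin incubation. Compound: single dose, pinned. Read-out basis: inhibition from reduced deposited-fibronectin fluorescence.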
PDI inh = inhibitors of human PDI, primary screen, biochemical, turbidity, single point, plate reader; Protein disulfide-isomerase (Homo sapiens), P07237; PDI insulin aggregation turbidity, A650, 90 min; inhibition, % at 10 µM; hit rate 0.052% among 350,000;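 active = mean inhibition across replicates of 30% or more, whatever share of single replicates reach that level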
HIV Env fusion = inhibitors of HIV-1 Env-driven cell-cell fusion, primary screen, HeLa-JRFL effector, CEM21 target cells, luciferase | inhibition, % at 12.3 µM | hit rate 1.1% among 360,000;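 active = mean replicate inhibition score of at least 50 and every replicate individually at or above 50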;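 note: 0% = plate neutral controls and 100% = maraviroc near 300 nM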
PvdQ acylase = P. aeruginosa PvdQ acylase inhibitors, primary screen, biochemical, fluorescence, plate reader and imaging, single point; PvdQ acylase [Pseudomonas aeruginosa LESB58]; purified PvdQ acylase; inhibition, % at 10 µM; hit rate 0.063% among 340,000; AID 488965, 2010; in the data active = inhibition above about 30%, passing the limit was not always enough;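 note: 0% = vehicle neutral wells and 100% = reference inhibitor wells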
* marks the source's active call; other numbers are inactive results; . = not tested or not shown; [ ] = dose if it differs, or a comment.

SMILES | rRNA inh HTS | ERp5 block | FN deposit inh | PDI inh | HIV Env fusion | PvdQ acylase
COCC(=O)Nc1ccc2c(c1)C(=O)N(C)[C@H]1CC[C@@H](CC(=O)NCCc3ccncc3)O[C@@H]1CO2 | . | -2 | -21 | . | . | .
Cc1ccc2nc3c(cc(S(=O)(=O)c4ccccc4)c(=N)n3Cc3ccco3)c(=O)n2c1 | -21* | 1 | 3 | -8 | 8 | 7
CC=Cc1ccc2n(c1=O)C[C@@H]1[C@@H](CO)[C@H](C(=O)NC3CCCC3)N(Cc3ccncc3)[C@H]21 (mixture of isomers) | 2 | 1 | . | . | . | .
CO[C@@H]1CN(C)C(=O)c2ccc(NC(=O)C3CCC3)cc2OC[C@@H](C)N(Cc2nccs2)C[C@H]1C | -1 | -3 | 2 | . | . | .
CC1Sc2ccc(C(=O)Nc3ccc(S(=O)(=O)N(C)C)cc3)cc2NC1=O (configuration not stated) | -7 | -1 | -5 | -2 | -1 | -14
C/C=C/c1ccc2c(c1)O[C@@H](CN(C)C(=O)C1CC1)[C@@H](C)CN([C@@H](C)CO)S2(=O)=O | -1 | . | -14 | . | 22[16.7 µM] | .
CN1C(=O)c2cc(NC(=O)c3cscn3)ccc2OC[C@H]2O[C@H](CC(=O)NCc3ccc(Cl)c(Cl)c3)CC[C@H]21 | -11 | -4 | -26 | . | 68*[16.7 µM] | .
COc1ccccc1N1CCN(C(=O)Nc2cccc(Cl)c2)CC1 | -23 | 5 | . | 6 | . | -1
CCN(CC(=O)NC(=O)NCc1ccco1)Cc1ccccc1 | 3 | -11 | . | 4 | -39 | -7
COc1ccc(CN(C)C[C@@H]2Oc3ccc(NC(=O)Nc4ccccc4)cc3CC(=O)N([C@H](C)CO)C[C@@H]2C)cc1 | 2 | -3 | . | . | 11[16.7 µM] | .
Cc1cccc(NC(=O)c2nc[nH]c2C(=O)NCCCCNC(=O)c2[nH]cnc2C(=O)Nc2cccc(C)c2)c1 | 8 | 3 | 11 | -1 | 70* | -5
Clc1ccc(Nc2nc(-c3ccncc3)cs2)cc1 | . | . | . | -4 | . | -3
C[C@H](CO)N1C[C@H](C)[C@H](CN(C)Cc2ccc3c(c2)OCO3)Oc2ccc(NC(=O)CCC(F)(F)F)cc2CC1=O | -3 | 0 | . | . | 7[16.7 µM] | .
CCOC(=O)N1CCC(n2c(SCC(=O)N3CCC(C)CC3)nc3ccccc3c2=O)CC1 | . | . | . | 12 | 54* | -18
C[C@H](CO)N1C[C@H](C)[C@H](CN(C)Cc2ccc(-c3ccccc3)cc2)Oc2ccc(NC(=O)CCCN(C)C)cc2C1=O | -56 | 2 | 53* | . | . | .
CCCc1[nH]n(-c2nc3ccccc3s2)c(=O)c1C=NCC1CCCO1 (configuration not stated) | -25* | 1 | 1 | 5 | -29 | 13
C[C@@H]1CN([C@H](C)CO)C(=O)c2cccc(NS(=O)(=O)c3cn(C)cn3)c2O[C@H]1CN(C)C(=O)Nc1ccc(F)cc1 | 1 | -9 | 0 | . | 73*[16.7 µM] | .
Nc1c(C(=O)c2ccccc2)sc2nsc(SCCN3CCOCC3)c12 | -27* | 3 | -2 | 0 | 9 | .
COc1ccc(/C=C/C(=O)NC(=S)Nc2cc([N+](=O)[O-])ccc2O)cc1OC | -17* | 1 | 7 | -4 | -8 | 2
NC(=O)c1ccc(Nc2nnc(-c3ccc(O)cc3)c3ccccc23)cc1 | -23* | 1 | -11 | 0 | 7 | 11
CCOC(=O)C1=NNC(C(=O)c2ccccc2)C1c1ccc(C)cc1 (configuration not stated) | -26* | -11 | -9 | 1 | 1 | -12
COc1ccc(NC(=O)N(C)C[C@@H]2OCCCC[C@H](C)Oc3ccc(NS(=O)(=O)c4ccccc4)cc3C(=O)N([C@@H](C)CO)C[C@@H]2C)cc1 | -3 | 2 | 3 | . | -26[16.7 µM] | .
CCNC(=O)/C(C#N)=C/c1c(N(Cc2ccccc2)Cc2ccccc2)nc2ccccn2c1=O | -18* | -1 | 2 | -1 | 9 | 11
NS(=O)(=O)c1cccc(NC(=S)NC(=O)c2cccc([N+](=O)[O-])c2)c1 | -14 | 7 | . | 3 | 5 | 0
CCOC(=O)c1c(CN2CCN(CCO)CC2)n(-c2ccccc2)c2cc(Br)c(O)cc12 | -5 | -4 | 12 | 58* | 10 | -12
SMILES | rRNA inh HTS | ERp5 block | FN deposit inh | PDI inh | HIV Env fusion | PvdQ acylase
Nc1cc(=O)[nH]c(SCCSc2ccc(F)cc2)n1 | -3 | -5 | 5 | 8 | 66* | 1
Cn1nc(C(C)(C)C)c([N+](=O)[O-])c1C(=O)Nc1ccc(Br)cc1 | -26* | 7 | -2 | 6 | 4 | 13
CCN(C[C@H]1N[C@@](CC)(C(=O)OC)[C@H]2C(=O)N(Cc3ccccc3)C(=O)[C@@H]12)C(=O)Nc1ccc(OC)cc1 | 13 | -2 | 6 | 7 | 87* | 7
CCN(c1ccccc1)S(=O)(=O)c1cccc(C(=O)NCC(c2ccc(F)cc2)N2CCOCC2)c1 (configuration not stated) | -25* | 7 | -3 | 0 | 4 | -8
Cc1nnsc1NC(=O)OCc1ccc(Cl)cc1Cl | . | . | . | 15 | . | -2
Cc1sc2nc(C3CC3)nc(SCC(=O)N3CCc4ccccc4C3)c2c1C | . | . | 5 | 2 | 55* | -11
CCN(C(=O)COC(=O)c1cc(-c2ccccc2)nn1-c1ccccc1)C1CCS(=O)(=O)C1 (configuration not stated) | -31* | 0 | -8 | -2 | 5 | -8
CO[C@@H]1CN(C)C(=O)c2ccc(NC(=O)c3ccccn3)cc2OC[C@@H](C)N(C(=O)C2CCC2)C[C@H]1C | . | -6 | . | . | . | .
CC(C)c1cn(CC[C@@H]2CC[C@H](NS(=O)(=O)c3ccccc3)[C@@H](CO)O2)nn1 | 2 | 0 | . | . | 19[16.7 µM] | .
CNC[C@H]1Oc2ccc(N(C)C)cc2C(=O)N(C)C[C@@H]1C | 1 | . | -8 | . | . | .
C[C@@H]1CCCCO[C@H](CN(C)C(=O)NC2CCCCC2)[C@H](C)CN([C@H](C)CO)C(=O)c2cc(NC(=O)C3CCCCC3)ccc2O1 | -2 | -3 | . | . | 12[16.7 µM] | .
O=C(Nc1ccc(N2CCOCC2)cc1)c1ccc([N+](=O)[O-])o1 | -19* | 3 | 13 | 0 | -289 | -11
Cc1cc(Nc2ccc(Cl)cc2)nc(NCc2ccccc2)n1 | . | . | 6 | 4 | 71* | 3
CSc1nnc(NC(=O)c2nc(S(=O)(=O)Cc3cccc(C)c3)ncc2Cl)s1 | 4 | -2 | 1 | 2 | 89* | -11
CC(C)CNC(=O)[C@@]1(C)c2ccccc2C(=O)N(Cc2ccccc2)[C@H]1c1ccc(CO)cc1 | . | 2 | . | . | 0[16.7 µM] | .
Cc1noc(C)c1NC(=O)Nc1cccc2c1O[C@@H](CN(C)C(=O)Nc1ccc(F)cc1)[C@@H](C)CN([C@@H](C)CO)C2=O | -4 | . | . | . | 14[16.7 µM] | .
